This passage reports Activity and IC50 results from ChEMBL document CHEMBL4219181, “Site-specific effect of polar functional group-modification in lipids of TLR2 ligands for modulating the ligand immunostimulatory activity” (Bioorg Med Chem Lett, 2018).

Activity calls are given as the source filed them. The calls are words filed in the database; no cut-off is given here. Where a SMILES comes first, the peptide text is derived from it. The star is where a group is joined. Propyl(2R-PamO,3-PamO) = CCCCCCCCCCCCCCCC(=O)OC[C@H](C*)OC(=O)CCCCCCCCCCCCCCC; X1 = CCCCCCCCCCCCCCCC(=O)OC[C@H](C*)OC(=O)CCCCCNC(=O)CCCCCCCC; X2 = CCCCCCCCCCCCCCCC(=O)OC[C@H](C*)OC(=O)CCNC(=O)CCCCCCCCCCC; X3 = CCCCCCCCCCCCCCCC(=O)OC[C@H](C*)OC(=O)CCCNC(=O)CCCCCCCCCC; X4 = CCCCCCCCCCCCCCCC(=O)OC[C@H](C*)OC(=O)CCCCCCNC(=O)CCCCCCC; X5 = CCCCCCCCCCCCCCCC(=O)OC[C@H](C*)OC(=O)CCCCNC(=O)CCCCCCCCC; X6 = CCCCCCCCCCCCCCCC(=O)O[C@H](COC(=O)CCCCCCCCCCNC(=O)CCC)C*; X7 = CCCCCCCCCCCCCCCC(=O)O[C@H](COC(=O)CCCCCCCCNC(=O)CCCCC)C*; X8 = CCCCCCCCCCCCCCCC(=O)O[C@H](COC(=O)CCCCCCCCCCCNC(=O)CC)C*; X9 = CCCCCCCCCCCCCCCC(=O)O[C@H](COC(=O)CCCCCCCCCNC(=O)CCCC)C*

The test system of experiment [1] is THP-1. The experiment in a line: Immunostimulatory activity in human THP1 cells assessed as increase in TNF-alpha production after 24 hrs by ELISA. The experiment is classed as functional, cell-based.
Experiment [2] deals with THP-1. Briefly: Immunostimulatory activity in human THP1 cells assessed as increase in IL-6 production after 24 hrs by ELISA. Type of experiment: functional, cell-based. Put shortly: (§1)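 PMA-differentiated THP-1 human monocytic cells were incubated with a range of ligand concentrations. Secreted IL-6 was measured by ELISA. Data are mean ± standard error of triplicate values, and similar results were obtained in two or three independent experiments.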

In experiment [3] the target is Toll-like receptor 2 (Homo sapiens, UniProt O60603). The experiment in a line: Inhibition of biotin labelled Pam2CSK4 binding to His tagged human TLR2 after 45 mins by AlphaScreen assay. Put shortly:
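Competitive binding was measured by AlphaScreen using His-tagged human TLR2 protein and biotinylated Pam2CSK4 as the tracer ligand. Competing ligands displace Pam2CSK4-biotin and lower the luminescent proximity signal.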

Experiment [4] addresses Toll-like receptor 2 (Mus musculus, UniProt Q9QUN7). The experiment in a line: Inhibition of biotin labelled Pam2CSK4 binding to mouse TLR2 Fc chimera protein after 45 mins by AlphaScreen assay.
Experiment [5] concerns THP-1. The experiment in a line: Immunostimulatory activity in human THP1 cells assessed as increase in TNF-alpha production at 1 to 100 nM after 24 hrs by ELISA. Type of experiment: functional, cell-based.
The test system of experiment [6] is RAW264.7. Briefly: Immunostimulatory activity in mouse RAW264.7 cells assessed as increase in TNF-alpha production at 1 to 100 nM after 24 hrs by ELISA. Type of experiment: functional, cell-based.
In experiment [7] the test system is RAW264.7. The experiment in a line: Immunostimulatory activity in mouse RAW264.7 cells assessed as increase in IL-6 production at 1 to 100 nM after 24 hrs by ELISA. Type of experiment: functional, cell-based. Put shortly: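 Murine RAW264.7 macrophages were incubated with various ligand concentrations, and secreted IL-6 was quantified by ELISA. Values are mean ± standard error of triplicates, with results reproduced in two or three independent experiments.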

Experiment [8] has as its system THP-1. Briefly: Immunostimulatory activity in human THP1 cells assessed as increase in IL-6 production at 1 to 100 nM after 24 hrs by ELISA. The experiment is classed as functional, cell-based. The essentials: as §1

Chain of Toll-like receptor 2 (Mus musculus, UniProt Q9QUN7) (Q9QUN7 whole entry): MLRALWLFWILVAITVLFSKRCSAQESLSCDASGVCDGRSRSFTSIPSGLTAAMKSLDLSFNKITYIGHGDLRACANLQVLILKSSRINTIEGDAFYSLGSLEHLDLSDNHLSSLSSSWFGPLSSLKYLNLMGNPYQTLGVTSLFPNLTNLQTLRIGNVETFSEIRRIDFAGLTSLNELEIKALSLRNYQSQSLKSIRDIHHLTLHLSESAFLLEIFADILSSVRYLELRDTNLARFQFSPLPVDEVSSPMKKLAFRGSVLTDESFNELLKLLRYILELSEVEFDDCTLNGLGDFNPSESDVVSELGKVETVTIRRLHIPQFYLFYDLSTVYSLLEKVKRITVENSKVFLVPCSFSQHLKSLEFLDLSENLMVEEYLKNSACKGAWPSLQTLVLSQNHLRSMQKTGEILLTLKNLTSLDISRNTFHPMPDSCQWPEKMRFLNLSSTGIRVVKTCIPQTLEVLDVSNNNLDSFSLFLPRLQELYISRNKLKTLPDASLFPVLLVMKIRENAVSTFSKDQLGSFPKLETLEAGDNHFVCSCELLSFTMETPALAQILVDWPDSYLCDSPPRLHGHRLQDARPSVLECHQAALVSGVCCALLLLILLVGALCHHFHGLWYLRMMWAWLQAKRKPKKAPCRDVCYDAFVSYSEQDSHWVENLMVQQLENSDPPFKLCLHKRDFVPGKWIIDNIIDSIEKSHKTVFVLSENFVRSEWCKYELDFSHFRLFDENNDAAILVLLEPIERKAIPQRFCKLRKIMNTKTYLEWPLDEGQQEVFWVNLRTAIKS
Chain of Toll-like receptor 2 (Homo sapiens, UniProt O60603) (O60603 whole entry): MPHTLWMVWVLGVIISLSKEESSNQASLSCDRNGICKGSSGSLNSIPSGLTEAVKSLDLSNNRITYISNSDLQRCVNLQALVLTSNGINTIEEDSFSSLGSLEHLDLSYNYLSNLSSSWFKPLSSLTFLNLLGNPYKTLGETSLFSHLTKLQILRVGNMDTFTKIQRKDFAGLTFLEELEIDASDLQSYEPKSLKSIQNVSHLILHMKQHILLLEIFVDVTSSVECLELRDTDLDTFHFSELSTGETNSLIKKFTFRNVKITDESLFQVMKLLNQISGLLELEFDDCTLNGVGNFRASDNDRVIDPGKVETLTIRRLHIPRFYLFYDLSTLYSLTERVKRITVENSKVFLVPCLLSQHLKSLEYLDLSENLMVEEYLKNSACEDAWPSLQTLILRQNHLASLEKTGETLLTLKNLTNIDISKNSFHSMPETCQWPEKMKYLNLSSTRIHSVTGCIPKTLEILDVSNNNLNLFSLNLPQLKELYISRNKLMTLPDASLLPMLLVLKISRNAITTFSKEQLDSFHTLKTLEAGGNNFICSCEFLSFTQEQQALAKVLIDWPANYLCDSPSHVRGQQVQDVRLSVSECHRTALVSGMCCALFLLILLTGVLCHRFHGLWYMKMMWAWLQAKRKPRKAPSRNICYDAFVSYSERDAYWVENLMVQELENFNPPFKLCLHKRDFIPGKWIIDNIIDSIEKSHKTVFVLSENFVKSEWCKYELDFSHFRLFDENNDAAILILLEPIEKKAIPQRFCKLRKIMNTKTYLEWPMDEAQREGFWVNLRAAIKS

In the case of `CCCCCCCCCCCCCCCC(=O)O[C@H](COC(=O)CCCCCCCCCNC(=O)CCCC)CSC[C@H](N)C(=O)N[C@@H](CO)C(=O)N[C@@H](CCCCN)C(=O)N[C@@H](CCCCN)C(=O)N[C@@H](CCCCN)C(=O)N[C@@H](CCCCN)C(=O)O` (H-C(X9)SKKKK-OH), the Activity result with THP-1 [1] and with THP-1 [2] was “Dose-dependent effect” each time. For the same compound, on Toll-like receptor 2 [3], the IC50 was 6.43 µM.

On to `CCCCCCCCCCCCCCCC(=O)OC[C@H](CSC[C@H](N)C(=O)N[C@@H](CO)C(=O)N[C@@H](CCCCN)C(=O)N[C@@H](CCCCN)C(=O)N[C@@H](CCCCN)C(=O)N[C@@H](CCCCN)C(=O)O)OC(=O)CCCCCCCCCCCCCCC` (H-C(Propyl(2R-PamO,3-PamO))SKKKK-OH), for which the 50% inhibitory concentration (IC50) at Toll-like receptor 2 [4] was 0.349 µM; at Toll-like receptor 2 [3], 0.426 to 0.55 µM. For the same compound, the outcome in the experiment on THP-1 [5] and in the experiment with RAW264.7 [6] was inactive.

For `CCCCCCCCCCCCCCCC(=O)OC[C@H](CSC[C@H](N)C(=O)N[C@@H](CO)C(=O)N[C@@H](CCCCN)C(=O)N[C@@H](CCCCN)C(=O)N[C@@H](CCCCN)C(=O)N[C@@H](CCCCN)C(=O)O)OC(=O)CCCCCCNC(=O)CCCCCCC` (H-C(X4)SKKKK-OH), the IC50 at Toll-like receptor 2 [4] was found to be 5.69 µM; at Toll-like receptor 2 [3] it was 3.37 µM. In addition, the result in the experiment on RAW264.7 [7], with THP-1 [5], in the experiment on THP-1 [8] and in the experiment on RAW264.7 [6] was Active.

For the compound `CCCCCCCCCCCCCCCC(=O)OC[C@H](CSC[C@H](N)C(=O)N[C@@H](CO)C(=O)N[C@@H](CCCCN)C(=O)N[C@@H](CCCCN)C(=O)N[C@@H](CCCCN)C(=O)N[C@@H](CCCCN)C(=O)O)OC(=O)CCCCCNC(=O)CCCCCCCC` (H-C(X1)SKKKK-OH), the IC50 on Toll-like receptor 2 [4] and at Toll-like receptor 2 [3] was 4.75 µM throughout. Moreover, the result in the experiment with RAW264.7 [7], in the experiment with THP-1 [5], in the experiment with THP-1 [8] and in the experiment on RAW264.7 [6] was Active.

`CCCCCCCCCCCCCCCC(=O)OC[C@H](CSC[C@H](N)C(=O)N[C@@H](CO)C(=O)N[C@@H](CCCCN)C(=O)N[C@@H](CCCCN)C(=O)N[C@@H](CCCCN)C(=O)N[C@@H](CCCCN)C(=O)O)OC(=O)CCNC(=O)CCCCCCCCCCC` (H-C(X2)SKKKK-OH): the values for the IC50 on Toll-like receptor 2 [4] and at Toll-like receptor 2 [3] were 1.04 µM and 1.68 µM, respectively. The outcome with RAW264.7 [7], in the experiment with THP-1 [5], in the experiment with THP-1 [8] and with RAW264.7 [6] was Active.

With `CCCCCCCCCCCCCCCC(=O)O[C@H](COC(=O)CCCCCCCCCCCNC(=O)CC)CSC[C@H](N)C(=O)N[C@@H](CO)C(=O)N[C@@H](CCCCN)C(=O)N[C@@H](CCCCN)C(=O)N[C@@H](CCCCN)C(=O)N[C@@H](CCCCN)C(=O)O` (H-C(X8)SKKKK-OH), the Activity entry in the experiment with THP-1 [1] and in the experiment with THP-1 [2] was “Dose-dependent effect” each time. Also, on Toll-like receptor 2 [3], the half-inhibitory concentration (IC50) is 3.94 µM.

Turning to `CCCCCCCCCCCCCCCC(=O)O[C@H](COC(=O)CCCCCCCCNC(=O)CCCCC)CSC[C@H](N)C(=O)N[C@@H](CO)C(=O)N[C@@H](CCCCN)C(=O)N[C@@H](CCCCN)C(=O)N[C@@H](CCCCN)C(=O)N[C@@H](CCCCN)C(=O)O` (H-C(X7)SKKKK-OH), the Activity result in the experiment on THP-1 [1] and in the experiment with THP-1 [2] was “Dose-dependent effect” each time. The compound also showed a half-inhibitory concentration (IC50) at Toll-like receptor 2 [3] of 7.52 µM.

In the case of `CCCCCCCCCCCCCCCC(=O)OC[C@H](CSC[C@H](N)C(=O)N[C@@H](CO)C(=O)N[C@@H](CCCCN)C(=O)N[C@@H](CCCCN)C(=O)N[C@@H](CCCCN)C(=O)N[C@@H](CCCCN)C(=O)O)OC(=O)CCCCNC(=O)CCCCCCCCC` (H-C(X5)SKKKK-OH), the IC50 turned out to be 5.61 µM at Toll-like receptor 2 [4] and 4.65 µM on Toll-like receptor 2 [3]. Further, the outcome with RAW264.7 [7], with THP-1 [5], with THP-1 [8] and with RAW264.7 [6] was Active.

On to `CCCCCCCCCCCCCCCC(=O)O[C@H](COC(=O)CCCCCCCCCCNC(=O)CCC)CSC[C@H](N)C(=O)N[C@@H](CO)C(=O)N[C@@H](CCCCN)C(=O)N[C@@H](CCCCN)C(=O)N[C@@H](CCCCN)C(=O)N[C@@H](CCCCN)C(=O)O` (H-C(X6)SKKKK-OH), for which the Activity entry in the experiment with THP-1 [1] and in the experiment on THP-1 [2] was “Dose-dependent effect” throughout. This compound showed a half-maximal inhibitory concentration (IC50) on Toll-like receptor 2 [3] of 4.36 µM.

With `CCCCCCCCCCCCCCCC(=O)OC[C@H](CSC[C@H](N)C(=O)N[C@@H](CO)C(=O)N[C@@H](CCCCN)C(=O)N[C@@H](CCCCN)C(=O)N[C@@H](CCCCN)C(=O)N[C@@H](CCCCN)C(=O)O)OC(=O)CCCNC(=O)CCCCCCCCCC` (H-C(X3)SKKKK-OH), the half-inhibitory concentration (IC50) at Toll-like receptor 2 [4] is 1.38 µM; at Toll-like receptor 2 [3], 1.96 µM. The result in the experiment on RAW264.7 [7], in the experiment on THP-1 [5], in the experiment with THP-1 [8] and in the experiment with RAW264.7 [6] was Active.
